Measurements as given in ChEMBL document CHEMBL3046702, “Herbicidal, plant growth inhibitory, and cytotoxic activities of bismuthines containing aromatic heterocycles” (J Agric Food Chem, 2003).
The source made the active and inactive calls. No cut-off for these calls is given here.

Columns and labels:
[1] = test system: Radical scavenging activity; assay: Antioxidant activity assessed as DPPH free radical scavenging activity at 5 to 100 uM after 30 min by spectrophotometric analysis; format: functional
Outline: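 DPPH reduction by the compounds was read spectrophotometrically at 517 nm after 30 min. 100% DMSO served as the blank and quercetin as the reference scavenger.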

[2] = test system: Phaseolus vulgaris; assay: Herbicidal activity against Phaseolus vulgaris assessed as inhibition of mitochondrial oxygen uptake; format: functional, organism-based; settings: read-out: I50
[3] = test system: Artemia salina; assay: Toxicity in Artemia salina (brine shrimp) larvae assessed as mortality; format: organism-based; settings: in vivo
Outline: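 Brine shrimp lethality test on *Artemia salina* larvae, run across several concentrations up to a top level of 1000 µM. Mortality was scored at each concentration, and LC50 values in µM were derived from the concentration–mortality data.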

[4] = test system: Lactuca sativa; assay: Herbicidal activity against Lactuca sativa var.Roman (lettuce) assessed as inhibition of seed germination after 48 hr; format: functional, organism-based; settings: read-out: I50
[5] = test system: Trifolium pratense; assay: Herbicidal activity against Trifolium pratense var. Kenland (red clover) assessed as inhibition of seed respiration during germination after 72 hr by polarographic analysis; format: functional, organism-based
Outline: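 Red clover seeds were exposed to the bismuthines during germination, with respiration followed over the imbibition time. Values were taken at 72 h as the concentration giving 50% inhibition of seed respiration, using means of three experiments.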

[6] = test system: Trifolium pratense; assay: Herbicidal activity against Trifolium pratense var. Kenland (red clover) assessed as inhibition of seed germination after 48 hr; format: functional, organism-based; settings: read-out: I50
[7] = test system: Lolium multiflorum; assay: Herbicidal activity against Lolium multiflorum var. Gulf (Italian ryegrass) assessed as inhibition of seed germination after 48 hr; format: functional, organism-based; settings: read-out: I50
[8] = test system: Lolium multiflorum; assay: Herbicidal activity against Lolium multiflorum var. Gulf (Italian ryegrass) seedlings assessed as shoot length rate at 3 uM after 48 hr relative to control; format: functional, organism-based
Outline: (§1)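 Italian ryegrass seedlings grown with 0, 0.5, 1, 3, 5, 7.5 or 10 µM of each bismuthine. Shoot and root lengths were measured at 48 h and expressed as a percentage of the average untreated control length.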

[9] = test system: Lactuca sativa; assay: Herbicidal activity against Lactuca sativa var.Roman (lettuce) seedlings assessed as root length at 75 uM after 120 hr (reference value: 18 to 19 mm); format: functional, organism-based
[10] = test system: Lolium multiflorum; assay: Herbicidal activity against Lolium multiflorum var. Gulf (Italian ryegrass) seedlings assessed as shoot length rate at 10 uM after 48 hr relative to control; format: functional, organism-based; outline: as §1
[11] = test system: Lolium multiflorum; assay: Herbicidal activity against Lolium multiflorum var. Gulf (Italian ryegrass) seedlings assessed as root length rate at 5 uM after 48 hr relative to control; format: functional, organism-based; outline: as §1
[12] = test system: Lolium multiflorum; assay: Herbicidal activity against Lolium multiflorum var. Gulf (Italian ryegrass) seedlings assessed as shoot length rate at 5 uM after 48 hr relative to control; format: functional, organism-based; outline: as §1
[13] = test system: Lactuca sativa; assay: Herbicidal activity against Lactuca sativa var.Roman (lettuce) seedlings assessed as shoot length at 75 uM after 120 hr (reference value: 27 to 31 mm); format: functional, organism-based
[14] = test system: Lolium multiflorum; assay: Herbicidal activity against Lolium multiflorum var. Gulf (Italian ryegrass) seedlings assessed as root length rate at 3 uM after 48 hr relative to control; format: functional, organism-based; outline: as §1
[15] = test system: Lactuca sativa; assay: Herbicidal activity against Lactuca sativa var.Roman (lettuce) seedlings assessed as root length at 25 uM after 120 hr (reference value: 18 to 19 mm); format: functional, organism-based
[16] = test system: Lolium multiflorum; assay: Herbicidal activity against Lolium multiflorum var. Gulf (Italian ryegrass) seedlings assessed as root length rate at 1 uM after 48 hr relative to control; format: functional, organism-based; outline: as §1
[17] = test system: Lolium multiflorum; assay: Herbicidal activity against Lolium multiflorum var. Gulf (Italian ryegrass) seedlings assessed as shoot length rate at 1 uM after 48 hr relative to control; format: functional, organism-based; outline: as §1
[18] = test system: Lactuca sativa; assay: Herbicidal activity against Lactuca sativa var.Roman (lettuce) seedlings assessed as seed germination rate at 0.5 uM after 48 hr relative to control; format: functional, organism-based
[19] = test system: Lactuca sativa; assay: Herbicidal activity against Lactuca sativa var.Roman (lettuce) seedlings assessed as partial inhibition of hypocotyle growth up to 10 uM after 48 hr; format: functional, organism-based
[20] = test system: Lolium multiflorum; assay: Herbicidal activity against Lolium multiflorum var. Gulf (Italian ryegrass) seedlings assessed as shoot length rate at 0.5 uM after 48 hr relative to control; format: functional, organism-based; outline: as §1
[21] = test system: Lactuca sativa; assay: Herbicidal activity against Lactuca sativa var.Roman (lettuce) seedlings assessed as seed germination rate at 5 uM after 48 hr relative to control; format: functional, organism-based
[22] = test system: Lactuca sativa; assay: Herbicidal activity against Lactuca sativa var.Roman (lettuce) seedlings assessed as shoot length at 10 uM after 120 hr (reference value: 27 to 31 mm); format: functional, organism-based
[23] = test system: Physalis ixocarpa; assay: Herbicidal activity against Physalis ixocarpa assessed as inhibition of seed respiration during germination after 72 hr by polarographic analysis; format: functional, organism-based
[24] = test system: Lactuca sativa; assay: Herbicidal activity against Lactuca sativa var.Roman (lettuce) seedlings assessed as shoot length at 5 uM after 120 hr (reference value: 27 to 31 mm); format: functional, organism-based
[25] = test system: Lactuca sativa; assay: Herbicidal activity against Lactuca sativa var.Roman (lettuce) seedlings assessed as root length at 50 uM after 120 hr (reference value: 18 to 19 mm); format: functional, organism-based
[26] = test system: Radical scavenging activity; assay: Antioxidant activity assessed as DPPH free radical scavenging activity at 5 to 100 uM after 30 min by TLC autographic assay; format: functional
[27] = test system: Lolium multiflorum; assay: Herbicidal activity against Lolium multiflorum var. Gulf (Italian ryegrass) seedlings assessed as shoot length rate at 7.5 uM after 48 hr relative to control; format: functional, organism-based; outline: as §1
[28] = test system: Trifolium pratense; assay: Herbicidal activity against Trifolium pratense var. Kenland (red clover) seedlings assessed as partial inhibition of hypocotyle growth up to 15 uM after 48 hr; format: functional, organism-based
[29] = test system: Lolium multiflorum; assay: Herbicidal activity against Lolium multiflorum var. Gulf (Italian ryegrass) seedlings assessed as root length rate at 7.5 uM after 48 hr relative to control; format: functional, organism-based; outline: as §1
[30] = test system: Lactuca sativa; assay: Herbicidal activity against Lactuca sativa var.Roman (lettuce) seedlings assessed as seed germination rate at 7.5 uM after 48 hr relative to control; format: functional, organism-based
[31] = test system: Lolium multiflorum; assay: Herbicidal activity against Lolium multiflorum var. Gulf (Italian ryegrass) assessed as inhibition of seed respiration during germination after 72 hr by polarographic analysis; format: functional, organism-based
[32] = test system: Lactuca sativa; assay: Herbicidal activity against Lactuca sativa var.Roman (lettuce) seedlings assessed as seed germination rate at 1 uM after 48 hr relative to control; format: functional, organism-based
[33] = test system: Lolium multiflorum; assay: Herbicidal activity against Lolium multiflorum var. Gulf (Italian ryegrass) seedlings assessed as root length rate at 0.5 uM after 48 hr relative to control; format: functional, organism-based; outline: as §1
[34] = test system: Lactuca sativa; assay: Herbicidal activity against Lactuca sativa var.Roman (lettuce) seedlings assessed as seed germination rate at 10 uM after 48 hr relative to control; format: functional, organism-based
[35] = test system: Lactuca sativa; assay: Herbicidal activity against Lactuca sativa var.Roman (lettuce) seedlings assessed as root length at 10 uM after 120 hr (reference value: 18 to 19 mm); format: functional, organism-based
[36] = test system: Lactuca sativa; assay: Herbicidal activity against Lactuca sativa var.Roman (lettuce) seedlings assessed as inhibition of seed germination at 5 uM after 48 hr; format: functional, organism-based
[37] = test system: Lactuca sativa; assay: Herbicidal activity against Lactuca sativa var.Roman (lettuce) seedlings assessed as growth inhibition at 5 uM after 120 hr; format: functional, organism-based
[38] = test system: Lactuca sativa; assay: Herbicidal activity against Lactuca sativa var.Roman (lettuce) seedlings assessed as root length at 5 uM after 120 hr (reference value: 18 to 19 mm); format: functional, organism-based
[39] = test system: Lactuca sativa; assay: Herbicidal activity against Lactuca sativa var.Roman (lettuce) seedlings assessed as seed germination rate at 3 uM after 48 hr relative to control; format: functional, organism-based
[40] = test system: Lolium multiflorum; assay: Herbicidal activity against Lolium multiflorum var. Gulf (Italian ryegrass) seedlings assessed as root length rate at 10 uM after 48 hr relative to control; format: functional, organism-based; outline: as §1

`O=c1c(O)c(-c2ccc(O)c(O)c2)oc2cc(O)cc(O)c12` was tested, and the Activity [1] was “Active”.

For “TRIS(1-METHYL-2-PYRROLYL)BISMUTH [listing 1 of 2 here]”, the IC50 [2] was 17.1 µM, the LC50 [3] was 638 µM and the IC50 [4] was 34 µM. It also gave an IC50 ([5]; read-out: I50) of 8.4 µM, an IC50 [6] of 7.5 µM and an IC50 [7] of 33.8 µM.

In the case of “TRIS(1-METHYL-2-PYRROLYL)BISMUTH [listing 2 of 2 here]”, the Activity [8] is reported as 82%, the Activity [9] is reported as 0 mm and the Activity [10] is reported as 28%. It also gave an Activity [11] of 46%, an Activity [12] of 66% and an Activity [13] of 0 mm. For the same molecule, the Activity [14] was 76%, the Activity [15] was 0 mm and the Activity [16] was 78%. The Activity [17] was 84%, the Activity [18] was 85% and the inhibition [5] was “Dose-dependent effect”. The “growth inhibition (GI)” value [19] was “Active”, the Activity [20] was 93% and the Activity [21] was 76%. For the same molecule, the Activity [22] was 9 mm, the inhibition [23] was “Active” and the Activity [24] was 29 mm. For the same molecule, the Activity [1] was “Active”, the Activity [25] was 0 mm and the Activity [26] was “inactive”. For the same molecule, the Activity [27] was 64%, the “growth inhibition (GI)” value [28] was “Active” and the Activity [29] was 60%. For the same molecule, the Activity [30] was 65%, the inhibition [31] was “inactive” and the Activity [32] was 85%. The Activity [33] was 112%, the Activity [34] was 60% and the Activity [35] was 11 mm. The inhibition [36] was “Active”, the inhibition [37] was 30% and the Activity [38] was 30 mm. It also gave an Activity [39] of 80% and an Activity [40] of 34%.
